Screening results deposited in PubChem BioAssay by several laboratories.
HGIII-sPLA2 inh: Inhibits HGIII-sPLA2 liposome hydrolysis, primary screen | Q9NZ20 | QFRET BODIPY PC-A2 liposome hydrolysis, fluorescence | inhibition, % at 12.2 µM | hit rate 0.56% among 370,000 | AID 743126;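 active = inhibition above mean plus 3 SD of compounds lying within the high and low control bounds, cut at about 19% in these data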;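 note: 0% = median of test compound wells and 100% = no enzyme DMSO wells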
Target sequence (Q9NZ20 whole entry, looked up): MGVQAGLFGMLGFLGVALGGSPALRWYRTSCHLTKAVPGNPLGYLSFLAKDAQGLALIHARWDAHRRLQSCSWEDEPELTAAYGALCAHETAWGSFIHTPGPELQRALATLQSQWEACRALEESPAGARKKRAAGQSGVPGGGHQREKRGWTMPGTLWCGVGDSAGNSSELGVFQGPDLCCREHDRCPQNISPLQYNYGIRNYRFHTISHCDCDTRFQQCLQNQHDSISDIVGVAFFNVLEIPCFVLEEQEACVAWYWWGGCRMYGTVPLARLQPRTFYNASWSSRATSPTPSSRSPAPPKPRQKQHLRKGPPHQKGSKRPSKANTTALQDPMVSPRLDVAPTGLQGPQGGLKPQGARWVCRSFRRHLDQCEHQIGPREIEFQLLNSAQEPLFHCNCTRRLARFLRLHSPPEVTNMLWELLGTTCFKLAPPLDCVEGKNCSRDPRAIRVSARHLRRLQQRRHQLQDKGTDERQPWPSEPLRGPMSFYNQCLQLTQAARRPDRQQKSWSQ
m5-HT2A agonist: mouse HTR2A agonism via beta-arrestin recruitment; activation, % at 7.6 µM; hit rate 0.66% among 360,000; CHO-K1 mHTR2A beta-arrestin complementation, luminescence; percent of 30 µM serotonin response; P35363;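 active = activation above a run cutoff, the mean activation of all tested compounds plus 3 SD, cut at about 14% in these data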;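 note: 0% = plate median of compound wells and 100% = 30 µM serotonin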
Arr AP2 block: inhibitors of human beta-arrestin and AP2 interaction | FITC-arrestin peptide / GST-AP2 beads, flow cytometry; AP2 beta2 appendage carries R879A mutation | inhibition, % at 10 µM | hit rate 0.31% among 340,000 | AID 504490;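 active = inhibition above a set limit, near 3 SD of compounds lacking own fluorescence, cut at about 54% in these data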;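 note: plate controls were DMSO wells for no effect and 5 µM unlabelled arrestin peptide for full effect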
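System: GST-AP2 R879A glutathione beads. Medium: PBS with 0.05% Tween 20 and 0.1% BSA. Also added: FITC-arrestin peptide, 50 nM. Incubation: 12 min plus 1 h, RT. Measured by: high-throughput flow cytometry of beads, ex 488, em 535 nm. Evaluation: percent drop in bead-associated FITC signal.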
Lipid droplet: modulators of hepatic lipid droplet formation; inhibition, % at 6.5 µM; hit rate 0.4% among 240,000; AID 1656; AML12 mouse hepatocytes, oleate lipid droplets, BODIPY imaging;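 active = lipid droplet intensity inhibited by at least 50%, with more than 500 cells counted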
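material = mouse AML12 hepatocyte cell line, fixed after treatment | also added = 100 µM oleic acid challenge | doses = compound at 6.5 µM only | schedule = overnight exposure | technique = Image-based BODIPY and DAPI two-channel analysis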
CendR NRP1 mod: modulators of CendR peptide binding to human neuropilin-1 | AID 602438 | inhibition, % at 25 µM | hit rate 0.85% among 360,000 | O14786 | FAM-RPARPAR peptide binding to NRP-1, fluorescence polarization;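 active = inhibition or corrected inhibition above about 18%, plus a signal ratio from 0.5 to 1.5, limit read from the data, passing the limit was not always enough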
PfM18AAP inh: PfM18AAP enzyme inhibition. hit rate 1.2% among 290,000. recombinant PfM18AAP, H-Glu-NHMec fluorogenic cleavage. inhibition, % at 7.35 µM;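 active = inhibition above the campaign mean inhibition over all tested compounds plus 3 SD, cut at about 28% in these data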;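 note: 0% = plate median of test compound wells and 100% = 2 mM ZnCl2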
Starred values were filed as active, the others as inactive; x = no result given. Rows were chosen to be rich in hits. Some 3.3% of all compounds tested hit in one or more screens of this group.

SMILES | HGIII-sPLA2 inh | m5-HT2A agonist | Arr AP2 block | Lipid droplet | CendR NRP1 mod | PfM18AAP inh
CCOc1ccc(C(=O)Nc2nnc(SCC(=O)NCC3CCCO3)s2)cc1OCC (stereo not drawn) | 0 | -2 | -4 | 36 | 21* | -9
COc1ccc(C(=O)NCc2ccc(C)cc2)cc1S(=O)(=O)N1CCOCC1 | 1 | -20 | x | x | -2 | x
Cc1cccc(NC(=O)CSc2nnc3ccc(-c4cccnc4)nn23)c1 | 1 | -5 | x | x | -8 | x
COCC(=O)N(C)[C@H]1C[C@H]2c3[nH]c4cccc(-c5cccc(F)c5)c4c3CCN2C(=O)[C@H]1[C@H](C)O | -13 | x | x | x | x | x
COc1ccc(CNC(=O)c2ccccc2NC(=O)C2=C(C)OCCS2)cc1 | -1 | -2 | x | x | 2 | x
CC1CC(O)C2C3(C)CCCC2(COC3=O)C12CCC1(CCOC1=O)O2 (stereo not drawn) | -1 | 7 | x | x | -6 | x
CC(C)(C)c1ccc(S(=O)(=O)N2CCC(C(=O)NCC3COCCO3)CC2)cc1 (stereo not drawn) | 0 | x | x | x | x | x
CCOC(=O)C1(C)CCN1C(=O)c1ccc(C(C)(C)C)cc1 (stereo not drawn) | -3 | 1 | x | x | -4 | x
O=C(N/N=C/c1sc(N2CCOCC2)nc1-c1ccccc1)c1ccccc1F | x | x | x | -12 | x | -14
CCCCOc1ccc(C(=O)N/C(=C/C=C/c2ccccc2)C(=O)NCCCO)cc1 | -35 | -3 | 1 | 1 | 22* | 3
C[C@H]1CN([C@@H](C)CO)C(=O)CCCn2cc(nn2)CO[C@@H]1CN(C)C(=O)Nc1ccc(N2CCN(C)CC2)cc1 | 12 | 0 | x | x | 21* | x
C#CCOc1ccc(C2C3=C(CC(C)(C)CC3=O)N(CC(=O)O)C3=C2C(=O)CC(C)(C)C3)cc1OC | -3 | 2 | 4 | 8 | 3 | 32*
O=C1c2ccccc2C(c2nnnn2Cc2ccccc2)N1CCc1c[nH]c2ccccc12 (stereo not drawn) | -71 | 1 | x | x | 4 | x
COc1ccc(CN2CCN(Cc3ccc(C)cc3)CC2)c(OC)c1 | -4 | -8 | -6 | -1 | 6 | -3
c1ccc(CNn2nnc3ccccc32)cc1 | 0 | 2 | x | x | 23* | x
CCCNC(=O)Nc1cccc(NC(C)=O)c1 | -4 | -1 | 0 | 17 | -10 | -5
O=C(/C=C/c1ccc(-c2ccccc2)cc1)NC1=NCCS1 | -2 | x | x | x | x | x
CC(C)(C)OC(=O)NCc1ccc(CNC(=O)c2nc[nH]c2C(=O)N2CCN(C(=O)OC(C)(C)C)CC2)cc1 | -18 | 6 | 4 | x | 27* | x
COc1cc(C2C(C(=O)c3ccc(C)o3)=C(O)C(=O)N2c2cc(C)on2)ccc1O (stereo not drawn) | -3 | -2 | -6 | x | -6 | 28*
Cc1cc(C)c2sc(NNC(=O)c3ccc(S(=O)(=O)N4CCc5ccccc5C4)cc3)nc2c1 | 45* | 3 | 21 | -54 | 7 | 23
c1ccc(C2=Nc3ccccc3OC2)cc1 | -3 | -1 | 0 | 9 | -1 | 31*
CC(C)NC(=S)NC(=O)c1ccc(-c2ccccc2)cc1 | 0 | -3 | -9 | -30 | -41 | -6
O=C1C([N+](=O)[O-])=C(O)c2cccc3cccc1c23 | x | x | x | 13 | x | 32*
COc1cccc2c1NC(C(=O)O)C1CC=CC21 (stereo not drawn) | x | 2 | 8 | -5 | 42* | 10
COCCNC(=O)/C(C#N)=C/c1c(N2CCN(c3cccc(Cl)c3)CC2)nc2c(C)cccn2c1=O | 0 | 12 | -16 | 19 | 19* | 2
SMILES | HGIII-sPLA2 inh | m5-HT2A agonist | Arr AP2 block | Lipid droplet | CendR NRP1 mod | PfM18AAP inh
O=S(=O)(Nc1cc2nc3ccccc3nc2n1Cc1ccccc1)c1ccc(Cl)cc1 | 7 | -1 | 9 | 4 | -49 | 28*
CCCCCCCCN1C(=O)[C@@H](CC(=O)NCc2ccc(OC)c(OC)c2)C[C@@]2(C(=O)OC)C1=C[C@H](C(C)C)O[C@@H]2C1CC1 | -18 | x | x | x | x | x
CC1(c2ccc(Cl)cc2)NC(=O)N(CC(=O)Nc2ccc3c(c2)OCO3)C1=O (stereo not drawn) | -13 | -2 | x | x | 35* | x
COc1ccc(CCNC(=O)CCS(=O)(=O)c2ccc(C)cc2)cc1OC | 12 | 2 | 24 | 3 | -4 | 4
Cc1ccc(-n2[nH]c(C)c(C=Nc3ccc4[nH]c(=O)[nH]c4c3)c2=O)cc1 | -2 | 2 | -3 | -35 | 30* | -36
Cc1ccc2c(c1)N=C(c1ccc(Cl)cc1)CO2 | -8 | -2 | 1 | 10 | -11 | 29*
CN(C)c1ccc(C(=O)OCc2cc(=O)n3ccsc3n2)cc1 | -3 | 6 | -7 | x | 23* | x
COCC1CCN(C(=O)c2cc(COc3ccc(-n4cncn4)cc3)on2)C1 (stereo not drawn) | 5 | 4 | 6 | 25 | 16 | -3
COc1cc(NC(=O)c2ccccc2)c(C)cc1NC(=O)CSc1nnc(-c2cnccn2)n1-c1ccc(C)cc1 | -2 | x | x | x | x | x
Cc1sc(NC(=O)c2ccccc2)c(C(=O)c2ccccc2)c1C | 2 | -6 | 3 | 11 | -3 | 32*
CNc1nc(-c2ccc3c(c2)CCN3C(=O)c2ccccc2F)cs1 | -1 | -5 | -6 | 0 | 24* | 2
CCCCn1nc(C(=O)NCC(c2cccs2)N2CCOCC2)c2ccccc2c1=O (stereo not drawn) | -4 | 4 | -4 | x | 5 | x
COc1ccccc1CCn1cnc(-c2cccc(F)c2)c1C(C)C | -2 | x | x | x | x | x
COc1ccccc1NS(=O)(=O)c1ccc(C)c(C(=O)Nc2ccc(S(=O)(=O)Nc3onc(C)c3C)cc2)c1 | -45 | 6 | 11 | x | 33* | x
Nc1ccc(C(=O)Nc2ccc(Nc3ccncc3)cc2)c([N+](=O)[O-])c1 | -3 | -5 | x | x | 27* | x
COCn1ccnc1C(=O)c1ccco1 | -1 | 7 | x | x | 1 | x
CC(C(=O)NCC1CCCO1)N1C(=O)C2C3CC(C(Br)C3Br)C2C1=O (stereo not drawn) | 10 | 4 | -10 | 8 | 19* | 4
CC1=CCC(/C=N\Nc2nnc3c(n2)[nH]c2ccccc23)CC1 (stereo not drawn) | x | x | x | -1 | x | 36*
CCN1CCc2nc(N)sc2C1 | 5 | 7 | 20 | -2 | -11 | 44*
O=C(COc1ccc(Br)cc1CO)Nc1ccc(S(=O)(=O)N2CCCCC2)cc1 | -34 | -8 | -18 | x | 25* | x
CCCCn1c(CN2CCOCC2)nc2c1c(=O)n(C)c(=O)n2C | 2 | 2 | -11 | -5 | -1 | 4
CCOC(=O)CC1C(=O)NCCN1S(=O)(=O)c1ccc(NC(C)=O)cc1 (stereo not drawn) | -1 | 8 | -3 | -1 | 1 | 28*
CCc1ccc(OC(C)C(=O)N(Cc2ccccc2)C2CCS(=O)(=O)C2)cc1 (stereo not drawn) | -3 | 3 | -5 | -7 | -2 | 4
CC(C)(C)OC(=O)C[C@@H]1C/C=C\C[C@@H](CC(=O)N(CCO)Cc2ccccc2)C(=O)NCCOC1=O | 2 | 4 | 18 | x | 1 | x
COc1ccc(C(O)c2nc(-c3cccc(C(C)C)c3)cs2)cc1 (stereo not drawn) | -2 | -6 | x | x | -6 | x
O=C(Nc1nnc(S(=O)(=O)N2CCCCCC2)s1)c1ccc(Cl)cc1 | 1 | 1 | 9 | -13 | -10 | -3
COC(=O)C1=C(C)N(Cc2cccc(C(F)(F)F)c2)C(=NCC2CC2)NC1c1ccc(F)cc1 (stereo not drawn) | -4 | x | x | x | x | x
